The subject of experiment [1] is L1210. The experiment is described as follows: The compound was tested in vitro for mitotic inhibition against proliferation of cultured lymphoid leukemia L1210 cells. Type of experiment: functional, Mus musculus. In short, it runs like this:
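Cultured lymphoid leukemia L1210 cells exposed to agent for 12 h; mitotic index scored as cells in mitosis over total cells; value is the nanomolar concentration producing a mitotic index of 0.5.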

Experiment [2] concerns P388. The experiment is described as follows: The compound was tested in vivo for percent increase in life span against lymphocytic leukemia P388 in mice after intraperitoneal administration of 1 mg/kg dose. Type of experiment: functional. The conditions noted are these: Mus musculus, P388, ip. The method in brief:
(§1)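 Mice bearing lymphocytic leukemia P388. The reported value is the percent increase in life span at the highest nontoxic dose tested.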

Experiment [3] deals with P388. Nature of the experiment: The compound was tested in vivo for percent increase in life span against lymphocytic leukemia P388 in mice after intraperitoneal administration of 30 mg/kg dose. Type of experiment: functional. The conditions noted are these: Mus musculus, P388, ip. The method in brief:
as §1

Experiment [4] concerns L1210. Nature of the experiment: The compound was tested in vitro for cytotoxicity against proliferation of cultured lymphoid leukemia L1210 cells. In kind it is functional, cell-based. The conditions noted are these: Mus musculus. In short, it runs like this: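 Cultured lymphoid leukemia L1210 cells exposed to agent for 48 h; value is the nanomolar concentration giving 50% of control growth.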

In experiment [5] the test system is P388. Nature of the experiment: The compound was tested in vivo for percent increase in life span against lymphocytic leukemia P388 in mice after intraperitoneal administration of 0.25 mg/kg dose. In kind it is functional. The conditions noted are these: Mus musculus, P388, ip. In short, it runs like this:
as §1

For experiment [6], the system named is P388. The experiment is described as follows: The compound was tested in vivo for percent increase in life span against lymphocytic leukemia P388 in mice after intraperitoneal administration of 0.22 mg/kg dose. Type of experiment: functional. The conditions noted are these: Mus musculus, P388, ip. The method in brief: as §1
Experiment [7] concerns P388. Nature of the experiment: The compound was tested in vivo for percent increase in life span against lymphocytic leukemia P388 in mice after intraperitoneal administration of 25 mg/kg dose. In kind it is functional. The conditions noted are these: Mus musculus, P388, ip. The method in brief: as §1
Experiment [8] has as its system P388. The experiment is described as follows: The compound was tested in vivo for percent increase in life span against lymphocytic leukemia P388 in mice after intraperitoneal administration of 0.5 mg/kg dose. Type of experiment: functional. Particulars: Mus musculus, P388, ip. In short, it runs like this: as §1

What is called ILS is the gain in survival time of treated over control animals, in per cent. Lower therefore signals a small benefit in survival. In general, IC50 refers to the midpoint of a concentration-inhibition curve. A lower IC50 goes with inhibition by little substance.

Consider `CCOC(=O)Nc1cc2c(c(N)n1)N=C(c1ccc(OC)cc1)C(C)N2` (stereo not given), for which, in experiment [1], the MI0.5 is reported as 0.42 nM. The same compound had an ILS at 1 mg/kg in experiment [2] of 69%.

The compound `CCOC(=O)Nc1cc2c(c(N)n1)N=C(c1ccccc1)[C@@H](C)N2` came in with an MI0.5 in experiment [1] of 27 nM. The same compound returned an ILS at 30 mg/kg in experiment [3] of 88%.

In experiment [4], `CCOC(=O)Nc1cc2c(c(N)n1)N=C(c1ccc(OC(=O)NCCCl)cc1)C(C)N2` (stereo not given) yielded a half-inhibitory concentration (IC50) of 0.043 nM. In experiment [2], this compound displayed an ILS at 1 mg/kg of 90%.

In turn, `CCCCNC(=O)Oc1ccc(C2=Nc3c(cc(NC(=O)OCC)nc3N)NC2C)cc1` (stereo not given) yielded an IC50 in experiment [4] of 0.47 nM. In experiment [5], this compound had an increase in life span (ILS) at 0.25 mg/kg of 120%.

Take `CCOC(=O)Nc1cc2c(c(NC(=O)NCCCl)n1)N=C(c1ccc(OC(=O)NCCCl)cc1)C(C)N2` (stereo not given): the IC50 in experiment [4] turned out to be 570 nM.

In experiment [1], `CCOC(=O)Nc1cc2c(c(N)n1)N=C(c1ccc(O)cc1)[C@H](C)N2` registered an MI0.5 of 0.3 nM. This compound also returned an IC50 in experiment [4] of 0.18 nM. The increase in life span (ILS) at 0.22 mg/kg in experiment [6] stood at 58%.

Turning to `CCOC(=O)Nc1cc2c(c(N)n1)N=C(c1ccc(O)cc1)[C@@H](C)N2`, the IC50 in experiment [4] was found to be 32 nM. Besides, the ILS at 25 mg/kg in experiment [7] came to 77%.

In experiment [1], `CCOC(=O)Nc1cc2c(c(N)n1)N=C(c1ccc(OCc3ccccc3)cc1)C(C)N2` (stereo not given) showed an MI0.5 of 30 nM. Besides, the IC50 in experiment [4] stood at 7 nM. The compound also came in with an increase in lifespan (ILS) at 1 mg/kg in experiment [2] of 120%.

`CCOC(=O)Nc1cc2c(c(N)n1)N=C(c1ccc(O)cc1)C(C)N2` (racemic) came in with an MI0.5 in experiment [1] of 0.47 nM. In experiment [4], this compound registered an IC50 of 0.22 nM. This compound came in with an ILS at 0.5 mg/kg in experiment [8] of 55%.

In experiment [1], `CCOC(=O)Nc1cc2c(c(N)n1)N=C(c1ccccc1)C(C)N2` (racemic) gave an MI0.5 of 0.58 nM. In experiment [2], this compound gave an ILS at 1 mg/kg of 71%.

In experiment [1], `CCOC(=O)Nc1cc2c(c(N)n1)N=C(c1ccccc1)[C@H](C)N2` [MIVOBULIN] yielded an MI0.5 of 0.14 nM. The compound further displayed an IC50 in experiment [4] of 0.09 nM. The compound further returned an ILS at 0.5 mg/kg in experiment [8] of 64%.

(Values after ChEMBL document CHEMBL1126268, “Antimitotic agents. Chiral isomers of ethyl [5-amino-1,2-dihydro-3-(4-hydroxyphenyl)-2-methylpyrido[3,4-b]pyrazin-7 -yl]carbamate” (J Med Chem, 1992).)
